{
  "source": "ChEMBL document CHEMBL4354866",
  "about": "“TREK Channel Family Activator with a Well-Defined Structure-Activation Relationship for Pain and Neurogenic Inflammation” (J Med Chem, 2020)",
  "key": {"Mus musculus [1]": {"test_system": "Mus musculus", "test": "Analgesic activity in CFA-induced mouse model of chronic inflammatory pain assessed as reduction in mechanical allodynia at 5 mg/kg, ip measured up to 90 mins by von frey test", "format": "functional, organism-based", "outline": "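CFA (20 μl s.c.) injected into the left hindpaw of mice; compound given i.p. in DMSO/Tween 80/saline vehicle. Mice acclimated 3 days on a wire-mesh floor; mechanical threshold measured with von Frey filaments applied in ascending order.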"}, "[2]": {"target": "Potassium channel subfamily K member 3 (Homo sapiens) (UniProt O14649)", "sequence (O14649 whole entry, looked up)": "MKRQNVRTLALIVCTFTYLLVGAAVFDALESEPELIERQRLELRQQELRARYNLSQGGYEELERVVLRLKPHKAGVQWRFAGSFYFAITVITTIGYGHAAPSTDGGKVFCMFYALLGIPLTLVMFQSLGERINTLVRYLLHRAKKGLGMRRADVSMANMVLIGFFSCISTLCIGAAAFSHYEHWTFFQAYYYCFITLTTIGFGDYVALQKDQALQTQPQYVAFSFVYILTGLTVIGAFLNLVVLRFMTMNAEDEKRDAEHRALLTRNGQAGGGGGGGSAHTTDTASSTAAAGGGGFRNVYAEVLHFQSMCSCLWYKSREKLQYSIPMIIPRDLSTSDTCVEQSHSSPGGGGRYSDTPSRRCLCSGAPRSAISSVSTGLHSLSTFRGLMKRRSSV", "test": "Activation of recombinant human TASK1 expressed in HEK293T cells assessed as increase in K+ current amplitude at 10 uM by whole cell voltage clamp electrophysiological analysis", "format": "cell-based", "outline": "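HEK-293T cells transiently transfected with the human K2P channel. Whole-cell clamp at -60 mV, 500-ms ramp -120 to +60 mV. Pipette 140 KCl (pH 7.4), external 145 NaCl/4 KCl (pH 7.3). Compound 10 μM, diluted from 10 mM DMSO stock into external solution.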"}, "[3]": {"target": "T1, Potassium channel subfamily K member 2 (Homo sapiens) (UniProt O95069)", "T1 sequence (whole entry)": "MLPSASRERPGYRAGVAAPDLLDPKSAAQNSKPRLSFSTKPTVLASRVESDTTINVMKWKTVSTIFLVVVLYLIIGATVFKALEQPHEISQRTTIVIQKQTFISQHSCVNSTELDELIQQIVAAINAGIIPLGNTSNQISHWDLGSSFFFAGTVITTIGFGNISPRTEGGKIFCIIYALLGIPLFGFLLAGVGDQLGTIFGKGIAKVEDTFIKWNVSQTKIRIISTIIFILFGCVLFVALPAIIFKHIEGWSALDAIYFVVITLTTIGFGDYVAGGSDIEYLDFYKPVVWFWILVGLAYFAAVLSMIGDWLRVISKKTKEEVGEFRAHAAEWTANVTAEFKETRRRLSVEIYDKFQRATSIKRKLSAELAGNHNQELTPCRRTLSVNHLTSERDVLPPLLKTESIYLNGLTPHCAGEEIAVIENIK", "test": "Activation of recombinant human TREK1 expressed in HEK293T cells assessed as change in single channel conductance by outside-out patch electrophysiological analysis", "format": "cell-based", "outline": "(§1)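 Outside-out patches from HEK-293T cells transfected with human TREK-1 (pEGFP-N1). Pipettes 7–15 MΩ. Open probability measured at -60 and +60 mV. Conductance taken as first open-state current amplitude divided by voltage at ±60 mV.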"}, "[4]": {"test_system": "T2, Potassium channel subfamily K member 2 (Homo sapiens), O95069 [F160A]", "T2 sequence (whole entry)": "T1 sequence (whole entry) with F160A", "test": "Activation of recombinant human TREK1 F160A mutant expressed in HEK293T cells assessed as increase in K+ current amplitude by whole cell voltage clamp electrophysiological analysis", "format": "cell-based", "outline": "(§2)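 Transiently transfected HEK-293T cells, whole-cell voltage clamp. Held at -60 mV, 500-ms ramp -120 to +60 mV. Pipette (mM) 140 KCl, 5 EGTA, 10 HEPES, pH 7.4; external 145 NaCl, 4 KCl, pH 7.3. Compound diluted from 10 mM DMSO stock and applied extracellularly. Current increase over control fitted to concentration–response curves for EC50.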"}, "[5]": {"target": "T1, Potassium channel subfamily K member 2 (Homo sapiens)", "test": "Activation of recombinant human TREK1 expressed in HEK293T cells assessed as increase in probability of open channel by outside-out patch electrophysiological analysis", "format": "cell-based", "outline": "as §1"}, "[6]": {"target": "Potassium channel subfamily K member 2 (Homo sapiens, UniProt O95069, T156A)", "sequence (O95069 whole entry T156A)": "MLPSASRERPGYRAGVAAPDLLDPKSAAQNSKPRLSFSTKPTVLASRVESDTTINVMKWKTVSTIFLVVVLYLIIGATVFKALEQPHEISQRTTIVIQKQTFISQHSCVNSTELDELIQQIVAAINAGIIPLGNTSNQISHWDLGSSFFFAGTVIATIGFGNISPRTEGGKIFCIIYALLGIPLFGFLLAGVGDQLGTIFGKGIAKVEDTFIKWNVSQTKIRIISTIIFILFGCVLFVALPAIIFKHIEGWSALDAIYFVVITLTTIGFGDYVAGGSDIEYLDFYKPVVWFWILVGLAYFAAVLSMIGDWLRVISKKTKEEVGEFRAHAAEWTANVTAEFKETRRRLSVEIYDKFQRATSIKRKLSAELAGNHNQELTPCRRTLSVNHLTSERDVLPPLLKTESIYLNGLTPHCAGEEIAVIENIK", "test": "Activation of recombinant human TREK1 T156A mutant expressed in HEK293T cells assessed as increase in K+ current amplitude by whole cell voltage clamp electrophysiological analysis", "format": "cell-based", "outline": "as §2"}, "Mus musculus [7]": {"test_system": "Mus musculus", "test": "(§3) Analgesic activity in cerulein-induced mouse model of acute pancreatitis assessed as reduction in pancreatic edema at 10 mg/kg, ip administered at 2 hrs interval for 10 hrs starting from post-first cerulein challenge and measured 12 hrs post-first cerulein challenge by H and E staining based histopathological analysis", "format": "functional, organism-based", "outline": "(§4)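 Cerulein pancreatitis: 7 hourly i.p. injections of 50 µg/kg; 10 mg/kg compound i.p. at 2, 4, 6, 8 and 10 h. Mice killed at 12 h and pancreas harvested for MPO activity and H&E histology. Ten random fields per slide scored blind by two observers for edema, inflammatory infiltration and acinar necrosis; n = 6.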"}, "Mus musculus [8]": {"test_system": "Mus musculus", "test": "as §3, with “necrosis” for “edema”", "format": "functional, organism-based", "outline": "as §4"}, "[9]": {"target": "T3, TREK-2 two-pore-domain K+ channel (Mus musculus, UniProt Q3LS20)", "T3 sequence (Q3LS20 whole entry)": "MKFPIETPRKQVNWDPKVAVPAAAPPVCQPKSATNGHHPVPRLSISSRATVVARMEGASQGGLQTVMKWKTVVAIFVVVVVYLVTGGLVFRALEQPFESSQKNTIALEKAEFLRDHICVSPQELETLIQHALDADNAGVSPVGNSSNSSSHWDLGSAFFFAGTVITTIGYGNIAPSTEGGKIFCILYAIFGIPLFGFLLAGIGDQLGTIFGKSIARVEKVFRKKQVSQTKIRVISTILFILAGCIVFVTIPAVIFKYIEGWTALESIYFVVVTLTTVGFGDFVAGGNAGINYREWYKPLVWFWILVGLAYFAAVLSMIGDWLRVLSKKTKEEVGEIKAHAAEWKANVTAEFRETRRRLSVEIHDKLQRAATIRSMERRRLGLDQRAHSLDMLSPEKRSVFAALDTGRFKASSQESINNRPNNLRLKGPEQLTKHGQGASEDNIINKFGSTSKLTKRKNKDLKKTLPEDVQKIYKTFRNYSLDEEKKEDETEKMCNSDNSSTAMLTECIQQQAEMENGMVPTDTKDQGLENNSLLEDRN", "test": "Activation of recombinant mouse TREK2 expressed in HEK293T cells assessed as increase in K+ current amplitude by whole cell voltage clamp electrophysiological analysis", "format": "cell-based", "outline": "as §2"}, "Mus musculus [10]": {"test_system": "Mus musculus", "test": "Analgesic activity in mouse model of spared nerve injury assessed as reduction in number of hind paw lifting at 5 mg/kg, ip incubated for 30 mins measured within 5 mins by spontaneous pain test", "format": "functional, organism-based", "outline": "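SNI mice, day 7, acclimated 3 days on a wire-mesh floor. Compound 5 mg/kg i.p. Starting 30 min after injection, mice were videotaped for 5 min and left hindpaw flinches counted blind; n = 7.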"}, "Mus musculus [11]": {"test_system": "Mus musculus", "test": "as §3, with “inflammatory infiltration” for “edema”", "format": "functional, organism-based", "outline": "as §4"}},
  "note": "Numbering of substitutions follows the chain as printed. pEC50: −log10 of the molar value. Activity calls are given as the source filed them.",
  "data": [
    {"smiles": "Cc1ccc2nc(-c3ccc(NC(=O)[C@@H]4CC[C@H](C(=O)O)C4)cc3)sc2c1", "values": [
      {"measurement": "Activity", "setting": "Mus musculus [1]", "value": "Active"},
      {"measurement": "Activity", "setting": "[2]", "value": "Active"},
      {"measurement": "Activity", "setting": "[3]", "value": "inactive"},
      {"measurement": "Activity", "setting": "[4]", "value": "inactive"},
      {"measurement": "Activity", "setting": "[5]", "value": "Active"},
      {"measurement": "pEC50", "setting": "[6]", "value": 5.12},
      {"measurement": "Activity", "setting": "Mus musculus [7]", "value": "Active"},
      {"measurement": "Activity", "setting": "Mus musculus [8]", "value": "Active"},
      {"measurement": "pEC50", "setting": "[9]", "value": 4.95},
      {"measurement": "Activity", "setting": "Mus musculus [10]", "value": "Active"},
      {"measurement": "Activity", "setting": "Mus musculus [11]", "value": "Active"}
    ]}
  ]
}
